{"data": "Measurements gathered from unrelated publications", "target": "Dual specificity protein kinase CLK3 (CLK3, Homo sapiens, UniProt P49761)", "note": "Protocols differ between the studies behind these lines."}
{"SMILES": "Cc1cc(O)c(-c2ccc([C@@H](C)CN(C)C)cc2)c2c1[nH]c(=O)c1sccc12", "read-out": "enzyme activity", "mode": "inhibitor", "tested at": "0.1 µM", "quantity": "inhibition", "value": "-13.2%"}
{"SMILES": "CCCCC(=O)Nc1ccc(-c2ccc3ncn(CCC)c(=O)c3c2)cn1", "read-out": "binding", "technique": "competition with immobilised ligand", "tested at": "0.5 µM", "quantity": "remaining binding", "value": "78%"}
{"SMILES": "C=CC(=O)N1CCC([C@@H]2CCNc3c(C(N)=O)c(-c4ccc(Oc5ccccc5)cc4)nn32)CC1", "read-out": "enzyme activity", "mode": "inhibitor", "tested at": "1 µM", "quantity": "inhibition", "value": "16%"}
{"SMILES": "CN1CCN(C(=O)c2ccc(NC(=O)Nc3ccc(N(C)c4ccnc(Nc5ccc(CS(C)(=O)=O)cc5)n4)cc3)cc2)CC1", "read-out": "binding", "tested at": "1 µM", "quantity": "remaining binding", "value": "95%"}
{"SMILES": "C=CC(=O)N1CCC[C@@H](n2nc(-c3ccc(Oc4ccccc4)cc3)c3c(N)ncnc32)C1", "read-out": "enzyme activity", "mode": "inhibitor", "tested at": "1 µM", "quantity": "inhibition", "value": "23%"}
{"SMILES": "C1=C/COCc2cc(ccc2OCCN2CCCC2)Nc2nccc(n2)-c2cccc(c2)COC/1", "read-out": "binding", "tested at": "0.1 µM", "quantity": "remaining binding", "value": "100%"}
{"SMILES": "C[C@H]1CC[C@H](n2c3cnccc3c3cnc(Nc4ccc5c(n4)CCN(C(=O)CO)C5)nc32)CC1", "read-out": "cell-free assay", "tested at": "1 µM", "quantity": "remaining signal", "value": "100%"}
{"SMILES": "CC(C)S(=O)(=O)c1ccc2nccc(Nc3ccc4sc(C5CCCC5)nc4c3)c2c1", "read-out": "enzyme activity", "mode": "inhibitor", "tested at": "1 µM", "quantity": "activity vs control", "value": "110%"}
